Each structure is given as a SMILES string. Values joined by “and” are separate entries in the source; they are usually repeats but may differ in a detail not shown here. Equal entries are not always repeated. Active and inactive are the calls of the source. No cut-off for these calls is given here.

Here are results for eight molecules from ChEMBL document CHEMBL1123532, “Conformationally defined adrenergic agents. 3. Modifications to the carbocyclic ring of 5,6-dihydroxy-1-(2-imidazolinyl)tetralin: improved separation of alpha 1 and alpha 2 adrenergic activities” (J Med Chem, 1986).

In test [1] the target is T1, Adrenergic receptor alpha-1 (Homo sapiens) (UniProt P35348+P25100+P35368). Nature of the test: Compound was evaluated for alpha-1 adrenergic receptor activity in isolated rabbit aortic tissue, effective dose of norepinephrine (NE). Particulars: Oryctolagus cuniculus; target entry is the homologue from another species. The method in brief:
(§1)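 Helical aortic strip in 10-mL bath of Krebs buffer, pH 7.4, under 2 g initial tension and equilibrated 1 h with four washes. Cumulative norepinephrine curve run from 1 × 10^-8 to 1 × 10^-3 M, each response allowed to plateau. After washout, tension reset to 2 g and a cumulative test-compound curve run in the same tissue. Isometric contraction recorded; molar ED50 taken for each.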

In test [2] the target is T2, Adrenergic receptor alpha-2 (Homo sapiens) (UniProt P08913+P18825+P18089). Nature of the test: Compound was evaluated for alpha-2 adrenergic receptor activity in the phenoxybenzamine (PBZ) - pretreated dog saphenous vein, effective dose (CPD). To be noted: Canis lupus familiaris, target entry is the homologue from another species. The class given is tissue-based. The method in brief: (§2)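 Beagle lateral saphenous vein rings (3-4 mm, either sex) in bicarbonate buffer with cocaine, hydrocortisone and propranolol, gassed with 95% O2/5% CO2 at 37 °C, pH 7.45, under 2 g. After maximal NE (1 × 10^-4 M) contraction and 60 min wash, exposed to phenoxybenzamine 1 × 10^-7 M for 30 min, then washed 60 min. Control cumulative NE curve, washout, then test-compound curve in the same tissue. Molar ED50 from isometric contraction.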

Test [3] has as its target T1, Adrenergic receptor alpha-1 (Homo sapiens). The test can be described thus: Compound was evaluated for alpha-1 adrenergic activity in isolated rabbit aortic tissue, effective dose (CPD). The class given is tissue-based. To be noted: Oryctolagus cuniculus; Aorta; target entry is the homologue from another species. In outline: as §1
Test [4] deals with T2, Adrenergic receptor alpha-2 (Homo sapiens). Nature of the test: Compound was evaluated for alpha-2 adrenergic receptor activity in the phenoxybenzamine (PBZ) - pretreated dog saphenous vein, effective dose of norepinephrine (NE). Type of test: tissue-based. To be noted: Canis lupus familiaris, target entry is the homologue from another species. The method in brief: as §2

For test [5] the target is unchanged. The test can be described thus: Compound was evaluated for alpha-2 adrenergic receptor activity in the phenoxybenzamine (PBZ) - pretreated dog saphenous vein, effective dose (CPD); inactive. Type of test: tissue-based. Particulars: Canis lupus familiaris, target entry is the homologue from another species.
Test [6] in a line: Compound was evaluated for the percent of maximum response of the tissue to NE. Type of test: functional.
The nature of test [7]: Compound was evaluated for the percent of maximum response of the tissue to NE; IA=Inactive. The class given is functional.
The target in test [8] is T1, Adrenergic receptor alpha-1 (Homo sapiens). The test can be described thus: Compound was evaluated for alpha-1 adrenergic receptor activity in isolated rabbit aortic tissue, effective dose (CPD). Particulars: Oryctolagus cuniculus; target entry is the homologue from another species. In outline:
as §1

Test [9] concerns the target T2, Adrenergic receptor alpha-2 (Homo sapiens). Nature of the test: Compound was evaluated for alpha-2 adrenergic receptor activity in the phenoxybenzamine (PBZ) - pretreated dog saphenous vein, effective dose (CPD); Inactive. To be noted: Canis lupus familiaris, target entry is the homologue from another species. The class given is tissue-based. The method in brief:
as §2

For test [10], the target named is T1, Adrenergic receptor alpha-1 (Homo sapiens). The test can be described thus: Compound was evaluated for alpha-1 adrenergic activity in isolated rabbit aortic tissue, effective dose of norepinephrine (NE). The class given is tissue-based. Particulars: Oryctolagus cuniculus; Aorta; target entry is the homologue from another species. The method in brief: (§3)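 Helical aortic strip in Krebs buffer (pH 7.4) at 2 g initial tension, equilibrated 1 h with four washes; isometric contraction recorded. Cumulative norepinephrine curve (1 × 10^-8 to 1 × 10^-3 M), each step to plateau; washes every 10-15 min for 60-90 min, tension reset to 2 g, then cumulative test-compound curve in the same tissue. Molar ED50 values; index (ED50 NE/ED50 CPD) computed per experiment.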

Test [11] shares this target. The test can be described thus: Compound was evaluated for alpha-1 adrenergic receptor activity in isolated rabbit aortic tissue, effective dose (CPD); IA=Inactive. To be noted: Oryctolagus cuniculus; target entry is the homologue from another species. In outline:
as §3

As for `C[C@@H]1CCc2c(ccc(O)c2O)[C@H]1C1=NCCN1`, the ED50 in test [1] was determined as 48 nM; in [2], 4500 nM; in test [3], 4390 nM; in [4], 560 nM.
Take `CCC1(CC)CC[C@H](C2=NCCN2)c2ccc(O)c(O)c21`: the ED50 in test [1] amounted to 98 nM; in [8], 47000 nM; in [4] it was 603 nM. For the same molecule, in [5], the ED50 result was “inactive”. This molecule also had an Emax in [6] of 44. Further, the Emax entry in test [7] was “inactive”.
With `CC1(C)CC[C@H](C2=NCCN2)c2ccc(O)c(O)c21`, the values for the ED50 in test [1], in [8] and in test [4] were 125 nM, 284 nM and 1240 nM, respectively. In [9], the ED50 result is “inactive”. Besides, the Emax in [6] is 100. Moreover, the Emax result in [7] is “inactive”.
As to `Oc1ccc2c(c1O)CC[C@@H](c1ccccc1)[C@@H]2C1=NCCN1`, the ED50 in test [10] is 73 nM; in [4], 519 nM. Further, the ED50 entry in test [2] and in [11] was “inactive” in each case. Moreover, the Emax entry in test [7] was “inactive”.
Turning to `Oc1ccc2c(c1O)OCC[C@@H]2C1=NCCN1`, the ED50 in [1] stood at 67 nM; in test [2] it was 35 nM; in test [8], 35 nM; in [4], 720 nM. Besides, the Emax in test [6] is 118 and 107.
For `C[C@]1(C2=NCCN2)CCCc2c1ccc(O)c2O`, the ED50 stood at 41 nM in test [1], 6100 nM in [2], 16600 nM in [8] and 924 nM in [4]. For the same molecule, in test [6], the Emax is 69 and 76.
As for `Oc1ccc2c(c1O)CCCC2C1=NCCN1` (stereo unspecified), the ED50 in test [1] was 140 nM; in test [2], 5 nM; in [8], 17 nM; in test [4], 720 nM. Also, in [6], the Emax was 114 and 102.
Regarding `Oc1ccc2c(c1O)SCC[C@@H]2C1=NCCN1`, the ED50 worked out at 219 nM in [1], 19 nM in test [2], 20 nM in [8] and 526 nM in test [4]. Further, in test [6], the Emax is 129 and 105.
